{"source": "ChEMBL document CHEMBL1135898", "about": "“Synthesis and antimycobacterial activity of 6-arylpurines: the requirements for the N-9 substituent in active antimycobacterial purines” (J Med Chem, 2002)", "key": {"K562 [1]": {"test_system": "K562", "assay": "Cytostatic activity against chronic myelogenous leukemia cells (K-562) based on its ability to inhibit [3H]thymidine incorporation", "assay_type": "functional, cell-based", "settings": "Homo sapiens", "summary_of_the_method": "(§1)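 K-562 chronic myelogenous leukemia cells; cytostatic effect read as inhibition of [3H]thymidine incorporation. Reported as percent inhibition at 10 μg/mL, with EC50 derived only for the more toxic compounds.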"}, "[2]": {"assay": "Selectivity Index, SI = IC50:MIC.ND means not determined.", "assay_type": "functional"}, "K562 [3]": {"test_system": "K562", "assay": "Cytostatic activity against chronic myelogenous leukemia cells (K-562) based on its ability to inhibit [3H]thymidine incorporation (at 1.0 g/ml)", "assay_type": "functional, cell-based", "settings": "Homo sapiens", "summary_of_the_method": "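K-562 leukemia cells; inhibition of [3H]thymidine incorporation measured at 1.00 μg/mL instead of the usual 10 μg/mL because of low compound solubility.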"}, "[4]": {"test_system": "Mycobacterium tuberculosis", "assay": "Percent inhibition of Mycobacterium tuberculosis H37Rv at 6.25 µg/ml concentration in BACTEC 12B medium using microplate alamar blue assay", "assay_type": "functional", "summary_of_the_method": "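Primary screen at single concentration 6.25 μg/mL against M. tuberculosis H37Rv (ATCC 27294) in BACTEC 12B medium, read by microplate alamar blue assay; fluorescent compounds instead tested in BACTEC 460 radiometric system. Percent growth inhibition reported.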"}, "K562 [5]": {"test_system": "K562", "assay": "Cytostatic activity against chronic myelogenous leukemia cells (K-562) based on its ability to inhibit [3H]thymidine incorporation.", "assay_type": "functional, cell-based", "settings": "Homo sapiens", "summary_of_the_method": "as §1"}, "[6]": {"test_system": "Mycobacterium tuberculosis", "assay": "Concentration effecting 90% reduction of Mycobacterium tuberculosis strain Erdman, growth in monolayers of mouse bone marrow macrophages after 7 days", "assay_type": "functional", "settings": "168 h"}, "[7]": {"test_system": "Mycobacterium tuberculosis", "assay": "Concentration effecting 99% reduction of Mycobacterium tuberculosis strain Erdman, growth in monolayers of mouse bone marrow macrophages after 7 days", "assay_type": "functional", "settings": "168 h"}, "Lacticaseibacillus casei": {"test_system": "Lacticaseibacillus casei", "assay": "Minimum Inhibitory Concentration against drug-resistant strain of Lactobacillus casei", "assay_type": "functional"}, "Vero": {"test_system": "Vero", "assay": "Minimum inhibitory concentration for testing cytotoxicity in VERO cells", "assay_type": "functional, cell-based", "settings": "Chlorocebus sabaeus", "summary_of_the_method": "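VERO cells exposed 72 h to compound at concentrations up to 62.5 μg/mL. Viability read by cellular MTT conversion to formazan, and an IC50 was derived.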"}, "[8]": {"test_system": "Mycobacterium tuberculosis", "assay": "Antibacterial activity against Mycobacterium tuberculosis H37Rv in BACTEC 12B medium using microplate alamar blue assay", "assay_type": "functional", "summary_of_the_method": "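MIC against M. tuberculosis H37Rv (ATCC 27294) by microplate alamar blue assay (MABA) in BACTEC 12B medium; compounds reaching ≥90% inhibition in the primary screen were re-tested at lower concentrations. MIC defined as minimum concentration giving 90% inhibition of growth; rifampin reference.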"}}}
{"molecule": "Cn1cnc2c(-c3ccco3)ncnc21", "values": [{"measurement": "IC50", "setting": "K562 [1]", "value": "< 10", "unit": "µg/mL"}]}
{"molecule": "c1ccc(Cn2cnc3c(-c4ccco4)ncnc32)cc1", "note": "[9-BENZYL-6-(FURAN-2-YL)-9H-PURINE]", "values": [{"measurement": "Selectivity index", "setting": "[2]", "value": 2.7}, {"measurement": "IC50", "setting": "K562 [1]", "value": 59, "unit": "µg/mL"}]}
{"molecule": "c1ccc(-c2ncnc3c2ncn3C2CCOCC2)cc1", "values": [{"measurement": "IC50", "setting": "K562 [1]", "value": "< 10", "unit": "µg/mL"}]}
{"molecule": "c1ccc(Cn2cnc3c(-c4ccccc4)ncnc32)cc1", "values": [{"measurement": "IC50", "setting": "K562 [3]", "value": "< 10", "unit": "µg/mL"}]}
{"molecule": "CC(=O)OC[C@H]1O[C@@H](Cn2cnc3c(-c4ccccc4)ncnc32)[C@H](OC(C)=O)[C@@H]1OC(C)=O", "values": [{"measurement": "Inhibition", "setting": "[4]", "value": 4, "unit": "%"}]}
{"molecule": "OC[C@H]1O[C@@H](n2cnc3c(-c4ccccc4)ncnc32)[C@H](O)[C@@H]1O", "values": [{"measurement": "IC50", "setting": "K562 [1]", "value": 99, "unit": "µg/mL"}]}
{"molecule": "OC[C@H]1OC(n2cnc3c(-c4ccco4)ncnc32)[C@H](O)[C@@H]1O", "note": "(stereo partly drawn)", "values": [{"measurement": "Inhibition", "setting": "[4]", "value": 0, "unit": "%"}]}
{"molecule": "OC[C@H]1OC(n2cnc3c(-c4ccco4)nc(Cl)nc32)[C@H](O)[C@@H]1O", "note": "(stereo partly drawn)", "values": [{"measurement": "Inhibition", "setting": "[4]", "value": 7, "unit": "%"}, {"measurement": "IC50", "setting": "K562 [5]", "value": 100, "unit": "µg/mL"}]}
{"molecule": "Clc1nc(-c2ccccc2)c2ncn(Cc3ccccc3)c2n1", "values": [{"measurement": "IC50", "setting": "K562 [5]", "value": 76, "unit": "µg/mL"}]}
{"molecule": "C=CCn1cnc2c(-c3ccco3)ncnc21", "values": [{"measurement": "IC50", "setting": "K562 [1]", "value": 11, "unit": "µg/mL"}]}
{"molecule": "c1ccc(CCn2cnc3c(-c4ccco4)ncnc32)cc1", "values": [{"measurement": "IC50", "setting": "K562 [1]", "value": 53, "unit": "µg/mL"}]}
{"molecule": "Clc1nc(-c2ccco2)c2ncn(Cc3ccccc3)c2n1", "values": [{"measurement": "EC90", "setting": "[6]", "value": 0.038, "unit": "µg/mL"}, {"measurement": "EC99", "setting": "[7]", "value": 8.46, "unit": "µg/mL"}, {"measurement": "IC50", "setting": "K562 [5]", "value": 27, "unit": "µg/mL"}, {"measurement": "MIC", "setting": "Lacticaseibacillus casei", "value": "> 10", "unit": "µg/mL"}]}
{"molecule": "c1coc(-c2ncnc3c2ncn3CC2CCCCC2)c1", "values": [{"measurement": "IC50", "setting": "K562 [1]", "value": 60, "unit": "µg/mL"}]}
{"molecule": "c1ccc(Cn2cnc3c(-c4cccs4)ncnc32)cc1", "values": [{"measurement": "Selectivity index", "setting": "[2]", "value": "> 1.6"}, {"measurement": "IC50", "setting": "K562 [3]", "value": "< 10", "unit": "µg/mL"}, {"measurement": "IC50", "setting": "Vero", "value": "> 10", "unit": "µg/mL"}]}
{"molecule": "CO[C@H]1/C=C/O[C@@]2(C)Oc3c(C)c(O)c4c(O)c(c(/C=N/N5CCN(C)CC5)c(O)c4c3C2=O)NC(=O)/C(C)=C\\C=C\\[C@H](C)[C@H](O)[C@@H](C)[C@@H](O)[C@@H](C)[C@H](OC(C)=O)[C@@H]1C", "note": "[RIFAMPIN]", "values": [{"measurement": "MIC", "setting": "[8]", "value": 0.25, "unit": "µg/mL"}]}
{"molecule": "c1csc(-c2[nH]cnc3ncnc2-3)c1", "values": [{"measurement": "IC50", "setting": "K562 [1]", "value": "< 10", "unit": "µg/mL"}]}
